The results in this text go back to ChEMBL document CHEMBL1136968, “Structurally simple inhibitors of lanosterol 14alpha-demethylase are efficacious in a rodent model of acute Chagas disease” (J Med Chem, 2009).

Data set [1] is described as follows: Toxicity against mouse 3T3 cells by resazurin assay. The settings on record: NIH3T3 cells. The format is cell-based. The procedure, abridged:
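Murine 3T3 fibroblasts screened separately from the parasites. Host-cell growth was quantified by resazurin read-out and EC50 determined.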
(In general: Alamar Blue is a resazurin reagent that responds to reducing activity.)

The next data set deals with Trypanosoma cruzi. As to the kind of experiment: Antitrypanosomal activity against Trypanosoma cruzi Tulahuen amastigotes in mouse 3T3 cells by beta-galactosidase reporter gene assay. The format is functional, organism-based. The settings on record: NIH3T3. The procedure, abridged: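 Tulahuen strain (TCII lineage) grown as intracellular amastigotes in murine 3T3 fibroblasts in 96-well plates. EC50 determined from triplicate screens. Standard errors within assays stayed below 15%.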
Background: A reporter such as luciferase makes a cellular process visible.

The term EC50 denotes the midpoint of the concentration-response curve. A lower EC50 goes with higher potency in that assay. As for `COC(=O)c1ccc(NCc2cncn2Cc2cccc(Cl)c2)cc1-c1ccccc1`, the values for the EC50 (in data set [1]; in the data set with Trypanosoma cruzi) were over 10000 nM and 20 nM, respectively.
On to `COc1ccc(NCc2cncn2Cc2ccc(-c3ccccc3)cc2N)cc1-c1ccccc1`, for which the values for the EC50 (in data set [1]; in the data set on Trypanosoma cruzi) were over 1000 nM and 0.8 nM, respectively.
As for `COC(=O)c1ccc(NCc2cncn2Cc2ccccc2Br)cc1-c1ccccc1`, the EC50 in data set [1] came to 10000 nM; with Trypanosoma cruzi, 100 nM.
The like results for `COC(=O)c1ccc(NCc2cncn2Cc2ccc(-c3ccccc3)cc2)cc1-c1ccccc1` were, in that order, over 1000 nM and 0.5 nM.
`c1ccc(-c2ccc(Cn3cncc3CNc3ccc(-c4ccc[nH]4)c(-c4ccccc4)c3)cc2)cc1`: the EC50 in data set [1] was over 10000 nM; with Trypanosoma cruzi it was 100 nM.
For `COC(=O)c1ccc(NCc2cncn2Cc2ccc(N)cc2)cc1-c1ccccc1`, the EC50 in data set [1] is over 10000 nM; in the data set on Trypanosoma cruzi it was 250 nM.
For `CS(=O)(=O)c1ccc(Cn2cncc2CNc2ccc(-c3nc4ccccc4s3)c(-c3ccccc3)c2)cc1` the same measures were over 1000 nM and over 1000 nM.
For the compound `c1ccc(-c2ccc(Cn3cncc3CNc3ccc(-c4noc5ccccc45)c(-c4ccccc4)c3)cc2)cc1`, the EC50 was over 10000 nM in data set [1] and 10 nM in the data set on Trypanosoma cruzi.
Regarding `COC(=O)c1ccc(NCc2cncn2Cc2ccccc2)cc1-c1ccccc1`, the EC50 in data set [1] is over 1000 nM; in the data set on Trypanosoma cruzi, 80 nM.
For `COC(=O)c1ccc(NCc2cncn2Cc2ccc(OC)cc2)cc1-c1ccccc1`, in the data set with Trypanosoma cruzi, the EC50 is 25 nM.
On to `Fc1ccc(Cn2cncc2CNc2ccc(-c3nc4ccccc4s3)c(-c3ccccc3)c2)c(F)c1`, for which the EC50 in data set [1] was over 1000 nM; in the data set on Trypanosoma cruzi, 420 nM.
The like results for `CN(C)c1ccc(NCc2cncn2Cc2ccc(-c3ccccc3)cc2)cc1-c1ccccc1` were, in that order, over 1000 nM and 20 nM.
The like results for `O=[N+]([O-])c1ccc(Cn2cncc2CNc2cccc(-c3ccccc3)c2)cc1` were, in that order, 10000 nM and 100 nM.
For `c1ccc(-c2ccc(Cn3cncc3CNc3ccc(-c4ccccc4)cc3)cc2)cc1` the same measures were over 10000 nM and 200 nM.
`COC(=O)c1ccc(NCc2cncn2Cc2cccc([N+](=O)[O-])c2)cc1-c1ccccc1`: the results for the EC50 (in data set [1]; in the data set on Trypanosoma cruzi) were over 10000 nM and 30 nM, respectively.
For `Cc1ccccc1-c1cc(NCc2cncn2Cc2ccc(-c3ccccc3)cc2)ccc1-c1nc2ccccc2s1` the same measures were over 1000 nM and 31 nM.
For the compound `CNC(=O)c1ccc(NCc2cncn2Cc2ccc(-c3ccccc3)cc2N)cc1-c1ccccc1`, the figures for the EC50 (in data set [1]; in the data set with Trypanosoma cruzi) were over 1000 nM and 12 nM, respectively.
For `O=C(OC1CCCCC1)c1ccc(NCc2cncn2Cc2ccc(-c3ccccc3)cc2)cc1-c1ccccc1` the same measures were over 10000 nM and 10 nM.
The like results for `Cc1cccc(-c2cc(NCc3cncn3Cc3ccc(-c4ccccc4)cc3)ccc2-c2nc3ccccc3s2)c1C` were, in that order, over 1000 nM and 64 nM.
For `COC(=O)c1ccc(NCc2cncn2Cc2ccccc2[N+](=O)[O-])cc1-c1ccccc1` the same measures were 10000 nM and 100 nM.
With `COC(=O)c1ccc(NCc2cncn2Cc2ccccc2Cl)cc1-c1ccccc1`, the results for the EC50 (in data set [1]; in the data set on Trypanosoma cruzi) were 10000 nM and 100 nM, respectively.
On to `c1ccc(-c2ccc(Cn3cncc3CNc3ccc(N4CCCC4)c(-c4ccccc4)c3)cc2)cc1`, for which the figures for the EC50 (in data set [1]; in the data set on Trypanosoma cruzi) were over 1000 nM and 22 nM, respectively.
The like results for `c1ccc(-c2ccc(Cn3cncc3CNc3ccc(-c4cncs4)c(-c4ccccc4)c3)cc2)cc1` were, in that order, over 1000 nM and 9 nM.
For `COC(=O)c1ccc(NCc2cncn2Cc2ccc(C#N)cc2)cc1-c1ccccc1`, the results for the concentration for a half-maximal effect (EC50) (in data set [1]; with Trypanosoma cruzi) were over 10000 nM and 25 nM, respectively.
The like results for `O=C(c1ccc(NCc2cncn2Cc2ccc(-c3ccccc3)cc2)cc1-c1ccccc1)N1CCCCC1` were, in that order, over 1000 nM and 24 nM.
For `c1ccc(-c2ccc(Cn3cncc3CNc3ccc(-c4cc5ccccc5o4)c(-c4ccccc4)c3)cc2)cc1` the same measures were over 10000 nM and 40 nM.
The like results for `CC(=O)c1ccc(NCc2cncn2Cc2ccc(-c3ccccc3)cc2)cc1-c1ccccc1` were, in that order, over 10000 nM and 40 nM.
`CC(C)OC(=O)c1ccc(NCc2cncn2Cc2ccc(-c3ccccc3)cc2)cc1-c1ccccc1`: the EC50 in data set [1] is over 10000 nM; in the data set on Trypanosoma cruzi, 50 nM.
For `COC(=O)c1ccc(NCc2cncn2Cc2cccc(F)c2)cc1-c1ccccc1` the same measures were over 1000 nM and 150 nM.
Turning to `c1ccc(-c2ccc(Cn3cncc3CNc3ccccc3-c3ccccc3)cc2)cc1`, the EC50 was over 10000 nM in data set [1] and 80 nM in the data set with Trypanosoma cruzi.
For `COC(=O)c1ccc(NCc2cncn2Cc2ccc(C)cc2)cc1-c1ccccc1` the same measures were 50000 nM and 5 nM.
The like results for `c1ccc(Cn2cncc2CNc2cccc(-c3cccnc3)c2)cc1` were, in that order, over 1000 nM and 600 nM.
As for `CCOC(=O)c1ccc(NCc2cncn2Cc2ccc(-c3ccccc3)cc2)cc1-c1ccccc1`, the EC50 in data set [1] was over 10000 nM; in the data set with Trypanosoma cruzi, 10 nM.
The like results for `COC(=O)c1ccc(NCc2cncn2Cc2ccccc2N)cc1-c1ccccc1` were, in that order, 25000 nM and 5 nM.
As to `Nc1cc(-c2ccccc2)ccc1Cn1cncc1CNc1ccc(-c2cncs2)c(-c2ccccc2)c1`, the figures for the EC50 (in data set [1]; in the data set with Trypanosoma cruzi) were over 1000 nM and 10 nM, respectively.
The like results for `Clc1ccc(NCc2cncn2Cc2ccc(-c3ccccc3)cc2)cc1-c1ccccc1` were, in that order, over 1000 nM and 6 nM.
Turning to `c1ccc(-c2ccc(Cn3cncc3CNc3cccc(-c4ccccc4)c3)cc2)cc1`, the 50% effective concentration (EC50) turned out to be 10000 nM in data set [1] and 10 nM in the data set on Trypanosoma cruzi.
The like results for `COC(=O)c1ccc(NCc2cncn2Cc2cccc(C(C)(C)C)c2)cc1-c1ccccc1` were, in that order, over 1000 nM and 475 nM.
For `COC(=O)c1ccc(NCc2cncn2Cc2cccc(C#N)c2)cc1-c1ccccc1` the same measures were over 10000 nM and 100 nM.
On to `Clc1ccc(Cn2cncc2CNc2cccc(-c3ccccc3)c2)cc1`, for which the EC50 in data set [1] was determined as 10000 nM; with Trypanosoma cruzi, 80 nM.
For the compound `CC(C)c1cccc(NCc2cncn2Cc2ccccc2)c1`, the EC50 (in data set [1]; with Trypanosoma cruzi) was over 1000 nM each time.
`N#Cc1ccc(NCc2cncn2Cc2ccc(-c3ccccc3)cc2N)cc1-c1ccccc1`: the EC50 was over 1000 nM in data set [1] and 1.5 nM in the data set with Trypanosoma cruzi.
For `Cc1ccccc1-c1ccc(Cn2cncc2CNc2ccc(-c3nc4ccccc4s3)c(-c3ccccc3)c2)cc1` the same measures were over 1000 nM and 120 nM.
On to `COC(=O)c1ccc(NCc2cncn2Cc2cccc(C)c2)cc1-c1ccccc1`, for which the EC50 in data set [1] was over 10000 nM; in the data set with Trypanosoma cruzi, 20 nM.
The like results for `CCc1ccc(Cn2cncc2CNc2ccc(-c3nc4ccccc4s3)c(-c3ccccc3)c2)cc1` were, in that order, over 1000 nM and 110 nM.
As for `Cc1cccc(-c2cccc(NCc3cncn3Cc3ccccc3)c2)c1`, the EC50 is over 1000 nM in data set [1] and 550 nM in the data set with Trypanosoma cruzi.
Consider `Cc1ccc(Cn2cncc2CNc2cccc(-c3ccccc3)c2)cc1`, for which the EC50 was determined as 10000 nM in data set [1] and 100 nM with Trypanosoma cruzi.
For `COC(=O)c1ccc(NCc2cncn2Cc2ccc(F)cc2F)cc1-c1ccccc1` the same measures were over 1000 nM and 21 nM.
For `CC(C)c1ccc(Cn2cncc2CNc2ccc(-c3nc4ccccc4s3)c(-c3ccccc3)c2)cc1` the same measures were over 1000 nM and 540 nM.
For `COC(=O)c1ccc(NCc2cncn2Cc2ccccc2C)cc1-c1ccccc1` the same measures were 10000 nM and 1000 nM.
On to `COC(=O)c1ccc(NCc2cncn2Cc2ccc(Br)cc2)cc1-c1ccccc1`, for which the EC50 in data set [1] was over 10000 nM; in the data set on Trypanosoma cruzi, 20 nM.
Take `CNC(=O)c1ccc(NCc2cncn2Cc2ccc(-c3ccccc3)cc2)cc1-c1ccccc1`: the EC50 in data set [1] was over 1000 nM; in the data set with Trypanosoma cruzi it was 2.4 nM.
For `COC(=O)c1ccc(NCc2cncn2Cc2cccc(Br)c2)cc1-c1ccccc1` the same measures were over 10000 nM and 20 nM.
Regarding `Cc1cccc(-c2cccc(NCc3cncn3Cc3ccccc3)c2)c1C`, the EC50 in data set [1] is over 1000 nM; in the data set on Trypanosoma cruzi it was 260 nM.
The like results for `c1ccc(Cn2cncc2CNc2cccc(-c3ccncc3)c2)cc1` were, in that order, over 1000 nM and 510 nM.
The like results for `COC(=O)c1ccc(NCc2cncn2Cc2ccccc2C#N)cc1-c1ccccc1` were, in that order, 25000 nM and 200 nM.
Regarding `c1ccc(-c2ccc(Cn3cncc3CNc3ccc(N4CCCCC4)c(-c4ccccc4)c3)cc2)cc1`, the values for the EC50 (in data set [1]; in the data set with Trypanosoma cruzi) were over 1000 nM and 23 nM, respectively.
For `COC(=O)c1ccc(NCc2cncn2Cc2ccc(Cl)cc2)cc1-c1ccccc1`, the EC50 in data set [1] was determined as 25000 nM; with Trypanosoma cruzi it was 5 nM.
For `c1ccc(-c2ccc(Cn3cncc3CNc3ccc(-c4ccccc4)c(-c4ccccc4)c3)cc2)cc1` the same measures were over 10000 nM and 80 nM.
The like results for `COC(=O)c1ccc(NCc2cncn2Cc2ccc(-c3ccccc3)cc2)cc1` were, in that order, over 10000 nM and 80 nM.
In the case of `Cc1ccccc1-c1cccc(NCc2cncn2Cc2ccccc2)c1`, the EC50 in data set [1] is over 1000 nM; with Trypanosoma cruzi it was 230 nM.
For `CCC(=O)c1ccc(NCc2cncn2Cc2ccc(-c3ccccc3)cc2)cc1-c1ccccc1` the same measures were over 10000 nM and 40 nM.
The like results for `c1ccc(Cn2cncc2CNc2cccc(-c3ccccc3)c2)cc1` were, in that order, over 750 nM and 360 nM.
For `COC(=O)c1ccc(NCc2cncn2Cc2ccc([N+](=O)[O-])cc2)cc1-c1ccccc1` the same measures were over 10000 nM and 100 nM.
As to `c1ccc(-c2ccc(Cn3cncc3CNc3ccc(-c4nc5ccccc5o4)c(-c4ccccc4)c3)cc2)cc1`, the EC50 in data set [1] was over 10000 nM; in the data set with Trypanosoma cruzi, 100 nM.
